High-throughput results as filed in PubChem BioAssay.
M1 antagonist – antagonists of rat M1 muscarinic receptor. CHO-M1 cells, Fluo-4 calcium, ACh EC80 antagonist mode; hits give low values. B-score at 10 µM. AID 628. actives 3.4% (n = 64,000);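 active = calcium fluorescence response, raw or row-and-column corrected B-score, differing from the plate sample mean either way at a set confidence level, mostly lower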
mHtt clearance – mutant huntingtin protein clearance. HeLa Exon1htt(103Q)mCFP, aggregate imaging; zero = plate's median compound well. inhibition, % at 1.5 µM. actives 0.42% (n = 47,000). AID 853;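 active = inhibition of aggregate fluorescence above about 70%, also judged a hit by eye on the cell image, limit read from the data, passing the limit was not always enough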;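 note: cells exposed to compound for three days before fixation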
RORa activator – activators of human nuclear receptor RORA. P35398. CHO-K1 Gal4-RORA LBD luciferase reporter, luminescence; percent increase over mock-subtracted basal signal. activation, % at 10 µM. actives 1.5% (n = 65,000). AID 560;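 active = activation above the mean of all tested compounds plus 3 SD, cut at about 49% in these data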;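 note: 0% = DMSO-treated RORA cells and 100% = added signal equal to DMSO minus mock-transfected cells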
Target sequence (P35398 whole entry, looked up, the tested form may be a part): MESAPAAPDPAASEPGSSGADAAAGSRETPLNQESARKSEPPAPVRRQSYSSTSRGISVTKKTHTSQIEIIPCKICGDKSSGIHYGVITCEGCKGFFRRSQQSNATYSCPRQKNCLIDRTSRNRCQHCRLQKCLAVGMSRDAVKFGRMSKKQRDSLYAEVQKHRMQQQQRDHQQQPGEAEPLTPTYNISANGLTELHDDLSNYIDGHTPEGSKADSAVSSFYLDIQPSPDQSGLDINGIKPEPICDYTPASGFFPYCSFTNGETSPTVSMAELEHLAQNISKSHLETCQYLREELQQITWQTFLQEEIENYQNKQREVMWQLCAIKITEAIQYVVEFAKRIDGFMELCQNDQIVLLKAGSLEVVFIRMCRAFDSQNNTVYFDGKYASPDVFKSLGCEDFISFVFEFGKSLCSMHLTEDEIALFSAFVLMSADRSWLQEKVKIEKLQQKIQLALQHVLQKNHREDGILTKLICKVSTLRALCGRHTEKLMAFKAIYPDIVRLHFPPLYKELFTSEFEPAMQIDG
SF-1 act – activates the human nuclear receptor SF-1. Q13285. CHO-K1 Gal4-SF-1 LBD luciferase reporter; % increase over DMSO SF-1-specific signal. activation, % at 10 µM. actives 1.9% (n = 65,000);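 active = activation above the mean activation of all tested compounds plus 3 SD, cut at about 50% in these data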
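Assay system: CHO-K1 cells co-transfected with Gal4 DBD–human SF-1 LBD, 5xGal4 luciferase reporter; doses: 10 µM only; incubation: 20 h compound exposure at 37 °C after 1 h cell settling; signal: luciferase light emission; evaluation: percent activation versus DMSO; repeats: one test per compound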
M1 agonist – activates the M1 muscarinic receptor | CHO-M1 cells, Fluo-4 calcium fluorescence, agonist mode; hits give high values | B-score at 10 µM | actives 3% (n = 64,000);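 active = fluorescence rise, raw or as B-score row- and column-corrected plate score, outside the 99.7% band of its plate's samples, either direction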
D1 allo mod – allosterically modulates the human D1 dopamine receptor | P21728 | HEK293 D1, CRE-luciferase, dopamine EC30 potentiation; actives deviate in either direction | B-score at 10 µM | actives 5.9% (n = 58,000) | AID 641;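 active = luminescence count or its row- and column-corrected plate score outside the 99.7% band of the plate's sample wells, on either side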
* hit, by the source's call; . = no result given. Rows were chosen to be rich in hits. Some 11% of all compounds tested hit in one or more screens of this group.

SMILES	M1 antagonist	mHtt clearance	RORa activator	SF-1 act	M1 agonist	D1 allo mod
COc1ccc(NC(=O)CNS(=O)(=O)c2ccc3nc(C)sc3c2)c(OC)c1	0.98	34.8	10.6	11.3	-0.169	0.199
c1ccc(Cc2nnc3sc(-c4ccc5c(c4)OCO5)nn23)cc1	0.0474	-32.5	-2.4	19.7	0.752	6.21*
Cc1csc2ncc(C(=O)Nc3ccc4c(c3)OCCO4)c(=O)n12	-0.671	.	97.2*	34.5	-0.0119	-0.72
CC(C)Nc1ncnc2c1cnn2-c1ccc(Cl)cc1	-2.85	.	10.7	14.5	0.801	-6.07*
Cc1ccnc(NC2c3ccccc3C(=O)N2Cc2ccccc2Cl)c1 (configuration not stated)	0.945	.	-11.8	-37.9	0.512	-0.0111
CC(=O)c1ccc(OCC(O)CN2CCN(CCO)CC2)cc1 (configuration not stated)	0.374	-1.1	-14.6	8.9	-0.603	-0.352
Nc1nonc1C(=O)NCCNCc1cc(Br)ccc1OCc1ccccc1F	-0.994	26.8	-37.8	-45.9	2.84*	-3.3*
O=C(NCCc1ccccc1)c1noc2c1CCCCC2	-1.02	.	47.9	59.8*	1.91	-0.153
CCCN(CCC)CCNC(=O)c1cc2c(=O)n(C)c3ccccc3c2n1C	-1.68	-47.2	20.5	21.1	0.327	0.666
Cn1c(C(=O)NCCN2CCN(c3ccccc3F)CC2)cc2c(=O)n(C)c3ccccc3c21	-0.243	.	5.1	7.9	0.339	-3.72*
CC(C)CCn1nnnc1C(c1ccc(F)cc1)N1CCC(C(N)=O)CC1 (configuration not stated)	-0.457	.	-14.0	0.4	-0.361	-0.762
CN(C)S(=O)(=O)n1cnc2ccccc21	0.167	4.9	-27.6	-7.1	-0.164	-0.316
CCOc1ncccc1C(=O)Nc1ccc(-c2cn3ccsc3n2)cc1	0.00526	.	-20.7	-6.6	1.89	-0.0843
O=C(c1ccc2c(c1)c(=O)oc1ccccc12)N1CCCCC1	0.473	.	49.9*	41.9	-0.712	1.07
CCc1ccc(NC(=O)c2noc3c2CCCCC3)cc1	-1.45	.	67.2*	67.2*	0.538	0.142
CCCn1c2ccccc2c2nnc(SCC(=O)Nc3nnc(CC(=O)OCC)s3)nc21	.	-44.0	.	.	.	.
COc1ccccc1NC(=O)CN1C(=O)C(C)Oc2ccccc21 (configuration not stated)	0.231	-38.8	-10.4	-5.3	-3.39*	-0.146
Cc1ccccc1Nc1nnc(SCC(=O)NC(=O)NCc2ccco2)s1	0.368	.	-16.9	-0.5	0.411	.
N/C(=N\c1nc2c(c(=O)[nH]1)CCC2)Nc1cccc2ccccc12	.	-30.1	.	.	.	.
Nc1ccnc(C(F)(F)F)c1C(=O)c1ccccc1	-0.0506	.	-1.2	5.2	-1.23	-0.0542
c1ccc(-c2nc(N3CCCCC3)nc3ccccc23)cc1	.	-5.0	.	.	.	.
CCN(CCCn1c(SCC#N)nc2ccccc2c1=O)c1ccccc1	-0.00438	-35.7	2.6	-6.9	1.71	.
Nc1nonc1-c1noc(COc2ccccc2Cl)n1	0.162	-7.4	87.9*	68.6*	0.0683	0.0266
O=C1CCc2nc3sc4c(c3c(=O)n2N1)CCCC4	0.0682	84.0*	9.9	10.1	0.77	-0.045
CCCn1c(N2CCN(Cc3cccc(C)c3)CC2)nc2c1c(=O)[nH]c(=O)n2C	-0.885	-0.5	4.4	-7.1	2.12	0.225
SMILES	M1 antagonist	mHtt clearance	RORa activator	SF-1 act	M1 agonist	D1 allo mod
CCCc1ccc(Oc2cn[nH]c2-c2ccc(O)cc2O)cc1	0.0395	4.8	-6.2	-6.0	-0.408	-4.93*
Cc1csc2ncc(C(=O)Nc3ccccc3F)c(=O)n12	-1.79	.	39.6	49.7*	-0.06	1.17
Cc1cccc2nc(C(F)(F)F)nc(=O)n12	0.403	.	-7.5	-1.4	0.111	-0.399
CN(C)c1nc(N)nc(-c2cccnc2)n1	-0.666	.	-0.8	-7.2	-0.0174	4.61*
Cc1nnc2c3cnn(-c4ccc(Cl)cc4)c3ncn12	-0.231	.	65.3*	25.3	1.81	-0.0901
CN(C)c1ccc(-c2nc3ccccc3n2C)cc1	-0.0524	-17.4	-62.2	-58.9	-0.0365	-5.12*
CC(NC(=O)CC1Nc2ccccc2NC1=O)c1ccccc1 (configuration not stated)	-0.171	.	0.9	2.1	-0.642	.
COc1ccc(-c2nnc(CSc3nc4ccccc4c(=O)n3CC3CCCO3)o2)cc1OC (configuration not stated)	0.356	.	-13.9	-11.7	-0.9	10.7*
COc1ccc(O)c(C(=O)c2cc(C#N)c(=O)n(-c3c(C)n(C)n(-c4ccccc4)c3=O)c2)c1	-0.736	-12.4	5.5	6.2	5.84*	0.00917
Cc1cccc(Nc2ccccc2C(=O)OCC(=O)NCc2ccco2)c1C	.	6.7	.	.	.	.
CCN(CC)C(=O)Oc1ccc2c(=O)c(-c3ccccc3)coc2c1	-0.345	42.0	82.4*	8.3	-1.35	-1.77
CC(C)(C)NC(=O)C(c1ccccn1)N(C(=O)C1CSC(=O)C1)c1ccc(F)cc1 (configuration not stated)	.	69.2	.	.	.	.
O=C(Cc1ccccc1)N1CCN(C(=O)c2ccco2)CC1	.	42.9	.	.	.	.
CC(C)(C)c1ccc(-c2nc(C#N)c(NCc3ccncc3)o2)cc1	-0.0731	17.6	59.7*	83.0*	-0.525	2.68
CCN(CC)c1ccc2cc(-c3nc4ccccc4[nH]3)c(=O)oc2c1	-21.5*	-10.7	-31.9	-44.9	419*	-3.57*
COc1ccc(-c2nc(N)ncc2Oc2ccccc2Br)c(O)c1	-0.109	3.6	14.0	10.8	-0.187	14.3*
CSCCNC(=O)c1ccc(C(C)(C)C)cc1	0.0631	-9.0	73.1*	72.7*	-0.834	-1.78
Cc1ccc(NC(=O)c2noc3c2CCCCC3)cc1	0.0415	-45.7	55.5*	34.7	-0.807	-1.02
COc1ccc(-c2cc3nc4n(c(=O)c3s2)CCC4)cc1	0.632	.	-71.4	-78.2	-1.22	-5.88*
Cc1c(C(=O)O)oc2ccc(S(=O)(=O)N3CCC(C)CC3)cc12	0.391	.	-6.8	2.5	-0.991	0.789
Cn1c(=O)c2c(nc(NCCCN3CCOCC3)n2Cc2ccc(Cl)cc2)n(C)c1=O	0.149	.	-6.9	-9.6	-0.0305	.
Cc1cccc(NC(=O)c2cnc3scc(C)n3c2=O)c1	0.728	69.8	49.8*	48.9	0.792	0.0785
O=C(NC1CCS(=O)(=O)C1)OC1CCCCC1 (configuration not stated)	0.157	28.6	-18.2	-8.5	-0.222	.
CCOC(=O)c1cnc(SCc2ccccc2)nc1N	-0.434	-6.4	50.7*	66.9*	-0.17	0.453
O=C(Nc1nc(-c2nc3ccccc3s2)cs1)C1CC1	0.205	.	51.0*	29.0	1.26	-3.39*
COC(=O)c1cccc(NC(=O)CSc2nc3cccnc3n2C)c1	-1.85	.	81.5*	35.5	-0.204	-0.165
